Assay results taken from PubChem BioAssay.
Calls of active or inactive are those of the source.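 How the source made its calls, unless noted: active means fluorescence slope higher than the sample average by over 3 SD (cut at about -0.22 in these data, passing the limit was not always enough); inactive means the rest.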

Columns and labels:
[1] = inhibitors of TNFa-induced NFkB p65 translocation, primary screen, imaging, HUVEC, MLSMR starter and 10KST1 sets (AID 438;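 active means inhibition above 20% together with a positive visual image hit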;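 further: compound added about 3h40 before a 20 min TNFalpha stimulation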;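 on inhibition: signal is the nuclear over cytoplasmic p65 intensity ratio per well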); details: HUVEC TNFa-induced p65 nuclear translocation; cell count: measured here: nuclei count (cytotoxicity indicator), at 2.08 µM; inhibition: at 2 µM, stronger effect = higher value, 0% TNFa-plus-vehicle, 100% no-TNFa wells
[2] = inhibitors of E-selectin induction by TNFa, primary screen, imaging, HUVEC, immunofluorescence, MLSMR starter and 10KST1 sets (AID 487;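 active means visually confirmed hit in the image check and inhibition above 20%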;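 on inhibition: signal is fraction of cell area covered by stained E-selectin grains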;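 on nuclei count: 100% = median nuclei count of all wells on the same plate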); details: HUVEC TNFalpha-induced E-selectin immunofluorescence imaging, at 2 µM; inhibition: stronger effect = higher value; nuclei count: measured here: cell number, toxicity
[3] = DUSP6 inhibitors restoring Erk phosphorylation by chemical complementation, primary imaging in DUSP6-transfected HeLa (AID 609;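 active means compounds giving at least 50% inhibition in the cell-based MKP-3 phosphatase rescue imaging test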;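 on inhibition: phospho-Erk level distribution per well compared with pooled transfected vehicle control wells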); details: HeLa MKP-3 transfected, phospho-Erk imaging KS statistic, at 10 µM, cells stimulated with TPA for 15 min
[4] = molecular target: Dual specificity protein phosphatase 6 (Homo sapiens) (UniProt Q16828); test: as above; details: HeLa MKP-3 transfected, phospho-Erk imaging KS statistic; at 10 µM; stronger effect = higher value; cells stimulated with TPA for 15 min
[5] = molecular target: Voltage-gated potassium channel subunit beta-2 (Rattus norvegicus) (UniProt P62483); test: KvBeta enzyme negative modulators, primary screen, biochemical, NADPH fluorescence (AID 622); details: recombinant KvBeta, 4-cyanobenzaldehyde reduction, at 10 µM, stronger effect = higher value;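 further: slope of raw intensity against log time taken from 70 to 1610 s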
[6] = molecular target: Voltage-gated potassium channel subunit beta-2 (Rattus norvegicus) (UniProt P62483); test: KvBeta positive modulators, primary screen, biochemical, NADPH fluorescence (AID 623;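 active means NADPH fluorescence slope more negative than the mean of all samples by about 3 SD, 99.7% confidence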;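 further: fluorescence intensity change per second fitted from 20 to 320 s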); details: Recombinant KvBeta, NADPH fluorescence decrease slope, 10 min; at 10 µM; stronger effect = lower value
[7] = molecular target: Muscarinic acetylcholine receptor M4 (Homo sapiens) (UniProt P08173); test: compounds altering M4/GIRK thallium flux, either direction, primary screen, M4 allosteric agonist project, cell-based, HEK293 M4/GIRK, BTC-AM (AID 625;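 active means fluorescence slope after compound addition differing from the mean of all tested samples at 99.7% confidence, mostly higher but some lower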;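 further: thallium influx through GIRK channels coupled to M4 in HEK293 cells with BTC-AM dye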); details: at 10 µM, actives lie on both sides
Outline: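 assay system = HEK293 cells with M4 receptor and GIRK channels | medium = pH 7.3 thallium assay buffer | doses = 10 µM final, single point | timing = cells overnight at 37 °C, BTC-AM loading 1 h, reads 2 min total | signal = BTC-AM fluorescence, 1 Hz kinetic reads | read-out = post-addition slope, 15–24 s, of baseline-normalized fluorescence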

[8] = inhibitors of larval lipid processing in zebrafish, primary screen, whole organism, PED6 fluorescence, gall bladder and intestine (AID 686;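 active means a full or partial loss of lipid-probe fluorescence in the fish gall bladder, intestine or both, judged by eye; inactive means no fluorescence loss, or compound toxic to the fish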;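 further: larvae 5 to 7 days old with five fish per well; signal comes from phospholipase A2 cleavage of quenched PED6 carried via bile; overnight exposure to compound and PED6 before scoring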); details: Zebrafish larvae PED6 lipid processing, fluorescence scoring; screened at 20 µM (by protocol)
Outline: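 Also added: quenched phospholipase substrate PED6, 100 nM final, ingested by larvae; System: zebrafish larvae, 5-7 d; Quantity: 5 larvae per well; Compound: 20 µM single dose; Schedule: overnight compound and PED6 incubation; Read-out: visual per-well fluorescence inhibition score; Measured by: By-eye fluorescence microscopy; Medium: E3.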

[9] = inhibitors of Chlamydomonas gravitaxis, primary screen, whole organism, Chlamydomonas reinhardtii, WT vs cilia-less mutant, absorbance, 96-well (AID 463189;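 active means inhibition at or above 50% relative to wild type and mutant plate controls; inactive means inhibition below 50%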;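 further: 0% = wild type cc124 cells in DMSO and 100% = ciliumless bld1 mutant cells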); details: OD600 absorbance, 2 days, at 10 µM, stronger effect = higher value
[10] = measured here: cell density z-score
[11] = measured here: nuclear c-Myc green intensity z-score
[12] = measured here: nuclear pErk red intensity z-score, stronger effect = higher value

Sequence of Voltage-gated potassium channel subunit beta-2 (Rattus norvegicus) (P62483 whole entry, looked up): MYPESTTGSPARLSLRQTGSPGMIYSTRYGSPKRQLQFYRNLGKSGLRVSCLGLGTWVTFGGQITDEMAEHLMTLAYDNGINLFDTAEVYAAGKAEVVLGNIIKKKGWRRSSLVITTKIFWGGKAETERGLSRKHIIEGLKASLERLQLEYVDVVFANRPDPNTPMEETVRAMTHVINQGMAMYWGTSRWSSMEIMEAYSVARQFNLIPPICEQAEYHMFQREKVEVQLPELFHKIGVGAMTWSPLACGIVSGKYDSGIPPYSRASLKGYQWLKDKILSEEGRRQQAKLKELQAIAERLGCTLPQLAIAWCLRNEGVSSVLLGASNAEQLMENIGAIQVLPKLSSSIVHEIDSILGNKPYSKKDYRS
Sequence of Muscarinic acetylcholine receptor M4 (Homo sapiens) (P08173 whole entry, looked up): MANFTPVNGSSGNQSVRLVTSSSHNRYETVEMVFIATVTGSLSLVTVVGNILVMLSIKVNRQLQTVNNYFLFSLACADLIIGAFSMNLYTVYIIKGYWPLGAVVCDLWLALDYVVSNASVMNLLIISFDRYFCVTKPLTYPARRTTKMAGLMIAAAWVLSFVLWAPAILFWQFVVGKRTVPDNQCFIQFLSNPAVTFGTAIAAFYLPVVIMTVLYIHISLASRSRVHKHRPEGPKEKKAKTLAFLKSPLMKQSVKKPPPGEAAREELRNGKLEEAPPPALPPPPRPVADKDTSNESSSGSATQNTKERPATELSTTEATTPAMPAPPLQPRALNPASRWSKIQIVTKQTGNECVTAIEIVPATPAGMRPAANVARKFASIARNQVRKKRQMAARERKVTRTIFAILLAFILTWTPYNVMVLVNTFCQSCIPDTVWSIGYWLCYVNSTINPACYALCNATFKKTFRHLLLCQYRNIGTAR
Sequence of Dual specificity protein phosphatase 6 (Homo sapiens) (Q16828 whole entry, looked up): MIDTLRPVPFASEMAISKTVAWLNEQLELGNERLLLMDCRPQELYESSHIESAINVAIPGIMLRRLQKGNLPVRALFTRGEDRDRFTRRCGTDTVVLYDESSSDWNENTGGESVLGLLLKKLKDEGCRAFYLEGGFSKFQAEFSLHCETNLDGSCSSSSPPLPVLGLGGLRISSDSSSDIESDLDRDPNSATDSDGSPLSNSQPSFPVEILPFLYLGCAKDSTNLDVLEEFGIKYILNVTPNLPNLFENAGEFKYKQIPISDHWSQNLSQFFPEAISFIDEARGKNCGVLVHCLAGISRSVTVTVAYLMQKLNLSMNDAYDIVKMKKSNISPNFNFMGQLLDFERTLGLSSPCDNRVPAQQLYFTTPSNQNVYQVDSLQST

Row | Structure (SMILES) | cell count [1] | inhibition [1] | inhibition [2] | nuclei count [2] | z-score [3, 10] | z-score [3, 11] | z-score [3, 12] | inhibition [4] | fluorescence slope [5] | NADPH fluorescence slope [6] | fluorescence slope [7] | outcome [8] | inhibition [9]
1 | CCOc1ccc(-c2nc(C#N)c(N3CCN(CC)CC3)o2)cc1 | 416 | 0.1% (inactive) | -29.1% (inactive) | 129% | 0.554 | 0.103 | 0.968 | -2.69% (inactive) | -0.498 (inactive) | -0.00012 (inactive) | 0.00446 (inactive) | inactive | 5.29% (inactive)
2 | CCOc1ccc(C2C(C#N)=C(N)Oc3cc(C)n(CCN4CCOCC4)c(=O)c32)cc1OCC (stereo unspecified) | 556 | -10.8% (inactive) | -15.2% (inactive) | 167% | -0.219 | 1.25 | -0.841 | -10.1% (inactive) | -0.458 (inactive) | -4.1e-05 (inactive) | 0.0054 (inactive) | inactive | 7.88% (inactive)
3 | COC(=O)c1ccc(C2/C(=C(/O)c3ccc(OC)cc3)C(=O)C(=O)N2Cc2ccco2)cc1 (stereo unspecified) | 603 | -5.8% (inactive) | -47.8% (inactive) | 96.4% | -1.62 | 0.429 | -2.41 | -4.59% (inactive) | -0.4 (inactive) | 4.5e-06 (inactive) | 0.0058 (inactive) | inactive | -8.72% (inactive)
4 | Nc1nc2n(n1)C(c1ccc(F)cc1)CC(c1ccc(F)cc1)N2 (stereo unspecified) | 346 | -13.8% (inactive) | -43.3% (inactive) | 97% | -0.282 | 0.742 | -0.273 | 5.65% (inactive) | -0.457 (inactive) | -5.2e-05 (inactive) | 0.00499 (inactive) | inactive | 19.7% (inactive)
5 | Cc1nn2cnc3sc4c(c3c2nc1=O)CCCC4 | 535 | -9.5% (inactive) | -186% (inactive) | 145% | 0.522 | -0.702 | -1.01 | 13.9% (inactive) | -0.364 (inactive) | -2.5e-05 (inactive) | 0.00519 (inactive) | inactive | 19.9% (inactive)
6 | COCCOC(=O)c1c(C)oc2ccc(OC(=O)COc3c(F)c(F)c(F)c(F)c3F)cc12 | 524 | -3.3% (inactive) | -26.1% (inactive) | 98.8% | -0.212 | -0.943 | 0.127 | -2.09% (inactive) | -0.461 (inactive) | -2.6e-05 (inactive) | 0.0112 (inactive) | inactive | -9.48% (inactive)
7 | CCOc1ccc(NC(=O)CSC2=C(C#N)C(c3ccc4c(c3)OCO4)CC(=O)N2)cc1 (stereo unspecified) | 639 | 0.6% (inactive) | 75.3% (inactive) | 140% | 0.00899 | -0.0485 | -0.833 | -6.06% (inactive) | -0.47 (inactive) | -5.2e-05 (inactive) | 0.00582 (inactive) | inactive | 14.4% (inactive)
8 | COC(=O)COc1ccc(Oc2nc(SC)nc(N(C)C)n2)nn1 | 345 | -16.3% (inactive) | -54.5% (inactive) | 109% | -0.468 | -0.441 | -0.861 | -3.95% (inactive) | -0.461 (inactive) | -8.1e-05 (inactive) | 0.00594 (inactive) | inactive | -8.33% (inactive)
9 | COC(=O)c1c(C)[nH]c(C(=O)OCc2ccc(F)cc2)c1C | 693 | -3.8% (inactive) | 50.5% (inactive) | 160% | -0.559 | -1.43 | -0.0192 | 7.21% (inactive) | -0.461 (inactive) | -1.9e-05 (inactive) | 0.00635 (inactive) | inactive | 80.6% (active)
10 | Cn1c(=O)c2c(nc(NCCCO)n2Cc2cccc(C(F)(F)F)c2)n(C)c1=O | 652 | -11.8% (inactive) | -70% (inactive) | 95.4% | -1.68 | -0.0388 | 0.32 | -5.95% (inactive) | -0.492 (inactive) | -6.8e-05 (inactive) | 0.00722 (inactive) | inactive | -3.98% (inactive)
11 | Cn1cccc1/C=N/n1cnnc1 | 561 | 0.9% (inactive) | -164% (inactive) | 130% | 0.378 | -0.4 | -0.934 | -4.59% (inactive) | -0.452 (inactive) | -0.000125 (inactive) | 0.0051 (inactive) | inactive | -1.85% (inactive)
12 | N#Cc1c2c(c(-c3ccco3)[nH]c1=O)CCCC2 | 576 | -5% (inactive) | -60.2% (inactive) | 152% | -0.652 | 0.857 | 0.409 | -5.81% (inactive) | -0.435 (inactive) | -0.000117 (inactive) | 0.00432 (inactive) | inactive | 17% (inactive)
13 | Cn1c[n+](C)cc1/C=N/O | 710 | -2% (inactive) | -108% (inactive) | 159% | -0.468 | 0.134 | -0.77 | 0.671% (inactive) | -0.459 (inactive) | -6.2e-05 (inactive) | 0.00537 (inactive) | inactive | -4.46% (inactive)
14 | CCN(CC)c1ccc(C2Nc3cccc4cccc(c34)N2)c(O)c1 | 571 | 2.2% (inactive) | -102% (inactive) | 134% | 0.205 | -0.845 | -0.409 | -0.584% (inactive) | -0.397 (inactive) | -7.3e-05 (inactive) | 0.00286 (inactive) | active; no signal in gallbladder and intestine | 40% (inactive)
15 | CCOC(=O)C(C)Oc1ccc2c(C)cc(=O)oc2c1C(C)=O (stereo unspecified) | 708 | 3.9% (inactive) | -13.3% (inactive) | 198% | -0.905 | 0.873 | 1.56 | 1.98% (inactive) | -0.459 (inactive) | -4.7e-05 (inactive) | 0.00606 (inactive) | inactive | 3.24% (inactive)
16 | Cc1ccc(C(=O)/C=C/Nc2ccccn2)cc1 | 361 | -5.9% (inactive) | -98.9% (inactive) | 104% | 0.761 | 0.782 | -1.14 | 15.4% (inactive) | -0.455 (inactive) | -3.3e-05 (inactive) | 0.00424 (inactive) | inactive | 35.5% (inactive)
17 | N#Cc1nc(COc2ccc(Br)cc2)oc1N1CCN(Cc2ccccc2)CC1 | 444 | 2% (inactive) | -74.5% (inactive) | 138% | 0.98 | 0.14 | -0.518 | 12.7% (inactive) | -0.444 (inactive) | -2.9e-05 (inactive) | 0.00951 (inactive) | inactive | 12.9% (inactive)
18 | CCCNc1ncnc2c1cnn2-c1ccc(OC)cc1 | 631 | -12.5% (inactive) | -39.6% (inactive) | 185% | -1.64 | -0.363 | 0.771 | 1.42% (inactive) | -0.37 (inactive) | -4.9e-05 (inactive) | 0.00652 (inactive) | inactive | -16% (inactive)
19 | CCc1cc(=O)oc2cc(C)c(CN3CCCCC3)c(O)c12 | 612 | -9.1% (inactive) | 31% (inactive) | 182% | -0.916 | -0.125 | 1.01 | -8.95% (inactive) | -0.464 (inactive) | -6.3e-05 (inactive) | 0.00459 (inactive) | inactive | 4.62% (inactive)
20 | C=CCn1c(SCC(=O)c2ccc(NS(=O)(=O)c3ccccc3)cc2)nnc1-c1cccs1 | 682 | 3.2% (inactive) | -98.4% (inactive) | 156% | -0.412 | -0.46 | 0.993 | -13.3% (inactive) | -0.473 (inactive) | -4.5e-05 (inactive) | 0.00636 (inactive) | inactive | -10.7% (inactive)
21 | CCOCCn1c(SCc2c(F)cccc2Cl)nc2c1c(=O)[nH]c(=O)n2C | 620 | 3.9% (inactive) | -40.4% (inactive) | 114% | -0.473 | 0.0694 | 0.197 | -9.53% (inactive) | -0.472 (inactive) | -4.5e-05 (inactive) | 0.00638 (inactive) | inactive | -4.7% (inactive)
22 | CCCCc1nc2sc3c(c2c(=O)[nH]1)CCC3 | 691 | 3.3% (inactive) | 8% (inactive) | 129% | -0.915 | 0.812 | -0.126 | -9.53% (inactive) | -0.421 (inactive) | -4e-05 (inactive) | 0.00621 (inactive) | inactive | 34.8% (inactive)
23 | COc1ccc(C2=CC(c3ccc(C)cc3)n3nnnc3N2)cc1 (stereo unspecified) | 524 | -9.2% (inactive) | 29.9% (inactive) | 186% | -0.166 | -0.102 | 0.752 | -9.91% (inactive) | -0.294 (inactive) | -4.1e-05 (inactive) | 0.00566 (inactive) | inactive | -5.34% (inactive)
24 | O=C1CCCN1c1ccc(S(=O)(=O)NCc2ccco2)cc1 | 702 | 3.6% (inactive) | -53.1% (inactive) | 180% | 0.977 | -0.343 | 1.6 | 15.9% (inactive) | -0.489 (inactive) | -3.7e-05 (inactive) | 0.00466 (inactive) | inactive | 15.5% (inactive)
25 | Cc1ccc(-n2ncc3c(N4CCCC4)ncnc32)c(C)c1 | 615 | -13.7% (inactive) | 4.8% (inactive) | 158% | 0.427 | -1.76 | -0.345 | -2.59% (inactive) | -0.327 (inactive) | -4.9e-06 (inactive) | 0.00689 (inactive) | inactive | 147% (active)
26 | COCCCNc1nc2c(c(=O)[nH]c(=O)n2C)n1CC(O)COc1ccccc1 (stereo unspecified) | 379 | 6.8% (inactive) | -63.3% (inactive) | 128% | -0.311 | -0.833 | 1.79 | -0.608% (inactive) | -0.444 (inactive) | -7.9e-05 (inactive) | 0.00457 (inactive) | inactive | 23.4% (inactive)
27 | COCCCn1cnc2c(c1=O)c1nc3ccccc3nc1n2CCc1ccccc1 | 607 | -6.7% (inactive) | 10.3% (inactive) | 115% | -3.3 | 0.876 | 0.579 | 1.63% (inactive) | -0.492 (inactive) | -4.8e-05 (inactive) | 0.00438 (inactive) | inactive | 12.1% (inactive)
